# Experimental data from ChEMBL document CHEMBL1124291, “New actinomycin D analogues as superior chemotherapeutic agents against primary and advanced colon tumors and colon xenografts in nude mice” (J Med Chem, 1988).
# Experiments:
# P388 (Mus musculus) [1] = assay: Percent of the unconverted isolated from incubation mixture containing tumor cell homogenate(T)
# MC-38 [2] = assay: Mean survival time of treated / untreated group x100. (number of over 100-day survivors/number of total mice in the group) at a dose 1.20 mg/kg; format: functional, Mus musculus; conditions: dose 1.2 mg/kg
# Summary of the method: (§1)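 CDF1 mice were implanted sc on day 0 with colon 38 adenocarcinoma fragments (70 mg) and given iv drug on days 1, 5 and 9. %T/C = median survival of treated / untreated × 100. Number of mice surviving over 100 days / group total is given in parentheses.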
# MC-38 [3] = assay: Number of toxic deaths/number of mice in a group of non tumored mice treated in parallel with the tumor-bearing mice and observed for 100 days at a dose 1. 20 mg/Kg; value given as 2/9; format: toxicity, cell-based; conditions: mouse, in vivo, 2400 h
# Summary of the method: (§2)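 Non-tumored CDF1 mice were treated in parallel with colon 38 tumor-bearing mice: iv injections on days 1, 5 and 9, groups of nine. Deaths were counted over 100 days of observation and reported as toxic deaths / mice in group.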
# Rattus norvegicus [4] = organism: Rattus norvegicus; assay: DNA-cleaving ability expressed as % of closed circular pBR322 DNA cleaved at 100 uM conc 100 uM; format: functional
# Summary of the method: (§3)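 pBR322 DNA (200 μM nucleotides) in 10 mM Tris·HCl pH 7.8 and 50 mM NaCl, with 4 mM Na₂S₂O₄ and 100 μM FeCl₂. Incubated with drug for 1 h at 20 °C, kept air-saturated. Supercoiled and open-circular forms were separated by agarose gel electrophoresis, stained with ethidium bromide and quantitated by densitometry. % cleaved was calculated from the open- and closed-circular amounts.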
# MC-38 [5] = assay: Mean survival time of treated / untreated group x100. (number of over 100-day survivors/number of total mice in the group) at a dose 0.60 mg/kg; format: functional, Mus musculus; conditions: dose 0.6 mg/kg
# Summary of the method: as §1
# MC-38 [6] = assay: Number of toxic deaths/number of mice in a group of non tumored mice treated in parallel with the tumor-bearing mice and observed for 100 days at a dose 0.60 mg/Kg; value given as 1/9; format: toxicity; conditions: mouse, in vivo, 0.6 mg/kg, 2400 h
# Summary of the method: as §2
# Rattus norvegicus [7] = organism: Rattus norvegicus; assay: Percent of the protein conjugates isolated from incubation mixture containing rat microsomes; format: functional
# Summary of the method: (§4)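 Tritiated analogues were incubated with two systems. (T) sonicated P388 cell homogenates, 37 °C for 16 h. (M) liver microsomes from phenobarbital-induced rats, 6 h with an NADPH-generating system (glucose-6-phosphate dehydrogenase plus glucose 6-phosphate). Metabolites and water-soluble conjugates were isolated, separated by HPLC and expressed as percentages.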
# MC-38 [8] = assay: Mean survival time of treated / untreated group x100. (number of over 100-day survivors/number of total mice in the group) at a dose 0.30 mg/kg; format: functional, Mus musculus; conditions: dose 0.3 mg/kg
# Summary of the method: as §1
# P388 [9] = assay: Antitumor activity in P388/ADR (adriamycin resistant) in male BDF1 mice measured as optimal dose at dose 0.10-1.0 mg/kg/ inj, inp
# MC-38 [10] = assay: Activity against advanced carcinoma C38 Tumor in CDF1 Mice at dose 1.20 mg/ kg measured as % inhibition of tumor; format: functional; conditions: Mus musculus
# P388 [11] = assay: 50% inhibition of incorporation precursor [14C]uridine into RNA P388 cell lines; format: functional, cell-based; conditions: Mus musculus
# Rattus norvegicus [12] = organism: Rattus norvegicus; assay: Stimulation of NADPH oxidation in the presence of rat liver microsomes; format: functional
# Summary of the method: (§5)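 Drug-stimulated superoxide generation with rat liver microsomal enzymes and NADPH as cofactor. NADPH oxidation was read at 340 nm. Adrenochrome formed from epinephrine was read at 480 nm, with or without superoxide dismutase. % stimulation = [(drug-stimulated rate − basal rate)/basal rate] × 100. Values are mean ± standard error of triplicate analyses.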
# Rattus norvegicus [13] = organism: Rattus norvegicus; assay: Percent of the unidentified metabolites isolated from incubation mixture containing rat microsomes; format: functional
# Summary of the method: as §4
# Mus musculus = organism: Mus musculus; assay: Percent of the SAD glucuronide and/or sulfate isolated from incubation mixture containing tumor cell homogenate(T) after 8.0, 10.5 min
# P388 (Mus musculus) [14] = assay: Percent of the tissue bound conjugates isolated from incubation mixture containing tumor cell homogenate(T)
# Rattus norvegicus [15] = organism: Rattus norvegicus; assay: Percent of the SAD isolated from incubation mixture containing tumor cell homogenate(T) after 7.7 min; format: functional
# Summary of the method: as §4
# Rattus norvegicus [16] = organism: Rattus norvegicus; assay: Percent of the SAD isolated from incubation mixture containing rat micro somes, after 20.0 min
# [17] = DNA-cleaving ability expressed as % of closed circular pBR322 DNA cleaved at 10 uM conc 10 uM
# Rattus norvegicus [18] = organism: Rattus norvegicus; assay: The formation of adrenochrome from epinephrine in the presence of SOD(super oxide dismutase); + denotes ' Inhibited'; format: functional
# Summary of the method: as §5
# HT-29 [19] = assay: 50% inhibition of incorporationf precursor [3H]thymidine into RNA HT-29 cell lines; format: functional, cell-based; conditions: Homo sapiens, HT-29, 2 h; in the assay text read “[14C]uridine” for “[3H]thymidine”
# Summary of the method: (§6)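 HT-29 colon carcinoma monolayers, 10^4 cells per well, five wells per concentration. Drug exposure lasted 2 h, with [³H]thymidine and [2-¹⁴C]uridine (0.5 μCi each) added for the last hour. Cells were washed, trypsinized, counted and precipitated onto glass-fiber filters with 10% TCA. Acid-precipitable radioactivity was measured. IC50 is the concentration inhibiting 50% of incorporation; data are averages of replicate experiments.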
# MC-38 [20] = assay: Activity against advanced carcinoma C38 Tumor in CDF1 Mice at dose 0.60 mg/ kg measured as % inhibition of tumor; format: functional; conditions: Mus musculus
# pBR322 plasmid DNA = assay: DNA-cleaving ability expressed as % of closed circular pBR322 DNA cleaved […]
# P388 [21] = assay: 50% inhibition of incorporation of precursor [3H]thymidine into DNA P388 cell lines; format: functional, cell-based; conditions: Mus musculus, P388, 2 h
# P388 (Mus musculus) [22] = assay: Percent of the protein conjugates isolated from incubation mixture containing tumor cell homogenate(T)
# MC-38 [23] = assay: Number of toxic deaths/number of mice in a group of non tumored mice treated in parallel with the tumor-bearing mice and observed for 100 days at a dose 0.30 mg/Kg; value given as 0/9; format: functional, Mus musculus
# Summary of the method: as §2
# B16 [24] = assay: in vivo Antitumor activity against B16 melanoma cells at a optimal dose 300 ug/Kg /inj measured as %ILS (%increase life span); format: functional; conditions: Mus musculus
# Summary of the method: (§7)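 BDF1 mice in groups of nine were implanted ip on day 0 with 0.2 mL of 1:5 (w/v) B16 melanoma brei; drugs were given ip. Survival is reported as median survival time in days with range, and as %ILS, with survivors counted on day 65 out of total injected.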
# Rattus norvegicus [25] = organism: Rattus norvegicus; assay: Percent of the tissue bound conjugates isolated from incubation mixture containing rat microsomes; format: functional
# Summary of the method: as §4
# Rattus norvegicus [26] = organism: Rattus norvegicus; assay: Percent of the unconverted isolated from incubation mixture containing rat microsomes; format: functional
# Summary of the method: as §4
# B16 [27] = assay: in vivo Antitumor activity against B16 melanoma cells at dose 300 ug/Kg /inj measured as Mean survival time (MST); format: functional, Mus musculus
# Summary of the method: as §7
# Rattus norvegicus [28] = organism: Rattus norvegicus; assay: DNA-cleaving ability expressed as % of closed circular pBR322 DNA cleaved […] conc 50 uM; format: functional
# Summary of the method: as §3
# P388 (Mus musculus) [29] = assay: Percent of the unidentified metabolites isolated from incubation mixture containing tumor cell homogenate(T)
# MC-38 [30] = assay: Activity against advanced carcinoma C38 Tumor in CDF1 Mice at dose 0.30 mg/ kg measured as % inhibition of tumor; format: functional; conditions: Mus musculus
# Rattus norvegicus [31] = organism: Rattus norvegicus; assay: The formation of adrenochrome from epinephrine in the absence of SOD(super oxide dismutase); format: functional
# Summary of the method: as §5
# HT-29 [32] = assay: 50% inhibition of incorporationf precursor [3H]thymidine into DNA HT-29 cell lines; format: functional, cell-based; conditions: Homo sapiens, HT-29, 2 h
# Summary of the method: as §6
smiles,measurement,setting,value
Cc1c2oc3c(C)c4oc(CC(=O)NCCCCN)nc4c(C(=O)N[C@@H]4C(=O)N[C@H](C(C)C)C(=O)N5CCC[C@H]5C(=O)N(C)CC(=O)N(C)[C@@H](C(C)C)C(=O)O[C@@H]4C)c3nc-2c(C(=O)N[C@@H]2C(=O)N[C@H](C(C)C)C(=O)N3CCC[C@H]3C(=O)N(C)CC(=O)N(C)[C@@H](C(C)C)C(=O)O[C@@H]2C)c(N)c1=O,Activity,P388 (Mus musculus) [1],20%
same,T/C,MC-38 [2],231%
same,Toxic deaths,MC-38 [3],2
same,Activity,Rattus norvegicus [4],58%
same,T/C,MC-38 [5],250%
same,Toxic deaths,MC-38 [6],1
same,Activity,Rattus norvegicus [7],10%
same,T/C,MC-38 [8],170%
same,optimal dose,P388 [9],1 mg/kg
same,inhibition in vivo at 1.2 mg/kg,MC-38 [10],94%
same,IC50,P388 [11],55 nM
same,NADPH oxidation (nM min-1 (mg of protein)-1),Rattus norvegicus [12],87.1
same,Activity,Rattus norvegicus [13],8%
same,Activity,Mus musculus,40%
same,Activity,P388 (Mus musculus) [14],5%
same,Activity,Rattus norvegicus [15],20%
same,Activity,Rattus norvegicus [16],65%
same,Activity,[17],40%
same,Adrenochrome formation,Rattus norvegicus [18],Inhibited
same,IC50,HT-29 [19],65 nM
same,inhibition in vivo at 0.6 mg/kg,MC-38 [20],93%
same,Activity,pBR322 plasmid DNA,45%
same,IC50,P388 [21],430 nM
same,Activity,P388 (Mus musculus) [22],8%
same,Toxic deaths,MC-38 [23],0
same,ILS at 0.3 mg/kg,B16 [24],114%
same,Activity,Rattus norvegicus [25],5%
same,Activity,Rattus norvegicus [26],10%
same,MST,B16 [27],62
same,Activity,Rattus norvegicus [28],50%
same,Activity,P388 (Mus musculus) [29],5%
same,inhibition in vivo at 0.3 mg/kg,MC-38 [30],80%
same,Adrenochrome formation,Rattus norvegicus [31],22.1 nM min-1 (mg of protein)-1
same,IC50,HT-29 [32],365 nM
